Data set [1] in a line: CSIC solubility in water and solubilizer solutions. It counts as physicochemical. The settings on record: water. Put shortly: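 Excess CSIC was rotated at moderate speed in the solubilizer solutions at ambient temperature for 120 h. The mixture was filtered through a 0.2 µm membrane, and the filtrate was assayed by HPLC. HPLC conditions: Gemini C18 column, isocratic acetonitrile-0.075% (v/v) TFA (40:60) at 1.2 ml/min, UV detection at 302 nm, room temperature, total peak area against a linear least-squares calibration. LOQ was 0.5 µg/ml.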

Data set [2] is described as follows: EFdA/CSIC stability in the film polymer solution. Type of data set: physicochemical. The settings on record: 25°C/65% R.H. and 40°C/75% R.H., 4 weeks. The gist of the method: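 Drug-loaded aqueous PVA (7%, w/w) film-casting solution, about 0.5 ml per vial, was sealed against evaporation and light. EFdA: Zorbax C18, 0.4% phosphoric acid/methanol gradient, 0.8 ml/min, UV 260 nm. CSIC: Gemini C18, acetonitrile-0.075% TFA (40:60), 1.2 ml/min, UV 302 nm.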

The nature of data set [3]: In vitro cytotoxicity, MTT assay. Type of data set: cell-based. The settings on record: human, HEC-1A cells. Put shortly: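 HEC-1A cells were grown in McCoy's 5A with 10% FBS and penicillin/streptomycin at 37°C, 5% CO2, then seeded at 1×10⁴ cells/well. After 24 h, free drug (5 ng/ml–50 µg/ml) or film at the equivalent dose, or placebo film, was added for 24 h. MTT (5 mg/ml stock) was added in fresh medium for 3 h at 37°C. Formazan was dissolved in DMSO and absorbance read at 595 nm.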
A general note: Formazan colour is commonly taken as a measure of viable cells.

In a further data set the test system is HIV-1. To be noted: read-out: EC50 of CSIC; cited from earlier work.

Structures are written as SMILES. In brackets after ≈: the same amount, converted by molar mass. Bounds are passed on as bounds.

In data set [1], `NC(=O)c1[nH]c2ccc(Cl)cc2c1S(=O)(=O)c1ccccc1` [CSIC, 5-chloro-3-phenylsulfonylindole-2-carboxamide] displayed a solubility of under 0.5 µg/mL. The “loss of drug content in film polymer solution” value in data set [2] was “No loss of drug content”. This compound also yielded a CC50 at 24 h in data set [3] of 11.4 ± 2.8 µg/mL (≈ 34.1 µM). For the same compound, the 50% effective concentration (EC50) in the data set with HIV-1 was 1.2 nM.

`C#C[C@]1(CO)O[C@@H](n2cnc3c(N)nc(F)nc32)C[C@@H]1O` [EFdA, 4’-ethynyl-2-fluoro-2’-deoxyadenosine]: the “loss of drug content in film polymer solution” value in data set [2] is on record as “No loss of drug content”. Besides, in data set [3], the CC50 at 24 h is over 50 µg/mL.

As usually defined, the solubility is the concentration that dissolves in the medium under given conditions. In general, CC50 refers to the concentration that lowers cell viability or growth by half. Broadly, the EC50 is the concentration giving half of the maximal effect.

Source of the values: article PMC4529374 (Pharmaceutical research, 2015).
